This is an account of results in ChEMBL document CHEMBL4346663, “N-Cinnamoylanthranilates as human TRPA1 modulators: Structure-activity relationships and channel binding sites” (Eur J Med Chem, 2019).

For data set [1], the target named is T1, Transient receptor potential cation channel subfamily A member 1 (Homo sapiens, UniProt O75762). Nature of the data set: Agonist activity at human TRPA1 expressed in HEK293 cells assessed as increase in calcium influx by Fluo-4-AM dye based fluorescence assay. In kind it is cell-based. The following applies: read-out: EC50. The method, boiled down:
(§1)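 Stably transfected hTRPA1- or hTRPM8-HEK293 cells on poly-D-lysine plates for 48 h, loaded with Fluo-4AM (2 µM, 45 min, dark, room temperature), in isotonic HEPES buffer pH 7.4. FlexStation 240 s run: 20 s baseline, compound added, calcimycin added at 180 s. ΔRFU expressed as % calcimycin, DMSO-subtracted. Screening N = 3. Dose-response curves fitted for logEC50 (N = 3 in duplicate or triplicate).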

In data set [2] the test system is Transient receptor potential cation channel subfamily A member 1 (Homo sapiens), O75762 [F944A]. The experiment in a line: Agonist activity at human TRPA1 Phe944Ala mutant expressed in HEK293 cells assessed as Ca2+ influx at 30 uM by fluorescence assay. In kind it is cell-based. In short, it runs like this: (§2)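 HEK293 cells stably expressing hTRPA1 point mutants (C621A, F909A or F944A), single-cell cloned under G418 selection. Cells plated on poly-D-lysine for 48 h, loaded with Fluo-4AM 2 µM for 45 min at room temperature. FlexStation read (ex 485/em 538 nm): 20 s baseline, compound added, calcimycin added at 180 s. Response expressed as % calcimycin from ΔRFU, vehicle-subtracted, and compared with wild-type hTRPA1 cells.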
Chain of Transient receptor potential cation channel subfamily A member 1 (Homo sapiens), O75762 [F944A] (O75762 whole entry F944A): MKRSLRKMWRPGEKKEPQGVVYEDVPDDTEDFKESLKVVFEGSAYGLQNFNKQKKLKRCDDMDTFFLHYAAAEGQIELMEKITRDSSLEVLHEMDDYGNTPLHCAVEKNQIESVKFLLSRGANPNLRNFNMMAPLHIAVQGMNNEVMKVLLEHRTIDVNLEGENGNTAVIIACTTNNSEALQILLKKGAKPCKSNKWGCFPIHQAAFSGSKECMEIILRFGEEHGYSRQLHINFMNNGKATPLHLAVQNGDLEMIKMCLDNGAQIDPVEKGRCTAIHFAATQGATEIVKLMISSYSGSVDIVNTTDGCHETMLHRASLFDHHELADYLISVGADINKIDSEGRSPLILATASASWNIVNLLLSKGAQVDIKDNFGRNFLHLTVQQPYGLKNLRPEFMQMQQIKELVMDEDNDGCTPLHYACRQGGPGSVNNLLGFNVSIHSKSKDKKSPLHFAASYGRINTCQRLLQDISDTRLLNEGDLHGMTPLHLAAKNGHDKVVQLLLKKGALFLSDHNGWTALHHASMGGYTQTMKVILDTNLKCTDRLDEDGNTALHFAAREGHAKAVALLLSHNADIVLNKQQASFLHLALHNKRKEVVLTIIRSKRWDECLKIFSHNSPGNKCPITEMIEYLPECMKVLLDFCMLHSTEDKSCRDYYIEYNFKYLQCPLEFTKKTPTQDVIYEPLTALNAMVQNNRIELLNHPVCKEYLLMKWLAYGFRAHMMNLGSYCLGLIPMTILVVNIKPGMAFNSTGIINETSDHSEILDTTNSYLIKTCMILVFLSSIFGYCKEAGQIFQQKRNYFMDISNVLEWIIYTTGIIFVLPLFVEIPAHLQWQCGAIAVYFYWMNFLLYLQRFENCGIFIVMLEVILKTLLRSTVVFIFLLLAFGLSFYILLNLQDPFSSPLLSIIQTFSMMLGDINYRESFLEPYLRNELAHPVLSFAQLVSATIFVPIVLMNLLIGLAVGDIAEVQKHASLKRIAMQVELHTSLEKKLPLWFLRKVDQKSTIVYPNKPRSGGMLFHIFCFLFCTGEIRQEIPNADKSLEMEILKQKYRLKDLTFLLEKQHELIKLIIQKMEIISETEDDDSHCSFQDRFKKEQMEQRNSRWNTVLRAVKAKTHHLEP

Data set [3] has as its target T1, Transient receptor potential cation channel subfamily A member 1. The experiment in a line: Agonist activity at human TRPA1 expressed in HEK293 cells assessed as increase in calcium influx by Calcium-5 dye based fluorescence assay. The format is cell-based.
Data set [4] relates to Transient receptor potential cation channel subfamily A member 1 (Homo sapiens), O75762 [F909A]. The experiment in a line: Agonist activity at human TRPA1 Phe909Ala mutant expressed in HEK293 cells assessed as Ca2+ influx at 30 uM by fluorescence assay. The format is cell-based. The method, boiled down: as §2
Chain of Transient receptor potential cation channel subfamily A member 1 (Homo sapiens), O75762 [F909A] (O75762 whole entry F909A): as the sequence (O75762 whole entry F944A) above, with F909A, A944F counted along it
Data set [5] concerns Transient receptor potential cation channel subfamily A member 1 (Homo sapiens), O75762 [C621A]. Nature of the data set: Agonist activity at human TRPA1 […] mutant expressed in HEK293 cells assessed as Ca2+ influx at 1 uM by fluorescence assay. In kind it is cell-based.
Chain of Transient receptor potential cation channel subfamily A member 1 (Homo sapiens), O75762 [C621A] (O75762 whole entry C621A): as the sequence (O75762 whole entry F944A) above, with C621A, A944F counted along it
In data set [6] the test system is Transient receptor potential cation channel subfamily A member 1 (Homo sapiens), O75762 [F909A]. The experiment in a line: Agonist activity at human TRPA1 Phe909Ala mutant expressed in HEK293 cells assessed as Ca2+ influx at 1 uM by fluorescence assay. The format is cell-based. The method, boiled down: as §2
For data set [7], the target named is T1, Transient receptor potential cation channel subfamily A member 1. Nature of the data set: Agonist activity at human TRPA1 expressed in HEK293 cells assessed as increase in calcium influx by Fluo-3/acetoxymethyl ester dye based FLIPR analysis. The format is cell-based.
Data set [8] concerns the target Transient receptor potential cation channel subfamily A member 1 (Mus musculus, UniProt Q8BLA8). Nature of the data set: Agonist activity at mouse TRPA1 expressed in CHO cells assessed as increase in calcium influx by Fluo-3 based FLIPR analysis. In kind it is cell-based.
Data set [9] concerns the target T1, Transient receptor potential cation channel subfamily A member 1. Nature of the data set: Agonist activity at human TRPA1 expressed in HEK293 cells assessed as increase in calcium influx at 30 uM by Fluo-4-AM dye based fluorescence assay relative to calcimycin. The format is cell-based. The method, boiled down: as §1
For data set [10], the target named is T2, Transient receptor potential cation channel subfamily M member 8 (Homo sapiens, UniProt Q7Z2W7). The experiment in a line: Agonist activity at human TRPM8 expressed in HEK293 cells assessed as increase in calcium influx at 100 uM by Fluo-4-AM dye based fluorescence assay relative to calcimycin. In kind it is cell-based. In short, it runs like this: as §1
Target sequence in this assay (Q7Z2W7 whole entry, looked up): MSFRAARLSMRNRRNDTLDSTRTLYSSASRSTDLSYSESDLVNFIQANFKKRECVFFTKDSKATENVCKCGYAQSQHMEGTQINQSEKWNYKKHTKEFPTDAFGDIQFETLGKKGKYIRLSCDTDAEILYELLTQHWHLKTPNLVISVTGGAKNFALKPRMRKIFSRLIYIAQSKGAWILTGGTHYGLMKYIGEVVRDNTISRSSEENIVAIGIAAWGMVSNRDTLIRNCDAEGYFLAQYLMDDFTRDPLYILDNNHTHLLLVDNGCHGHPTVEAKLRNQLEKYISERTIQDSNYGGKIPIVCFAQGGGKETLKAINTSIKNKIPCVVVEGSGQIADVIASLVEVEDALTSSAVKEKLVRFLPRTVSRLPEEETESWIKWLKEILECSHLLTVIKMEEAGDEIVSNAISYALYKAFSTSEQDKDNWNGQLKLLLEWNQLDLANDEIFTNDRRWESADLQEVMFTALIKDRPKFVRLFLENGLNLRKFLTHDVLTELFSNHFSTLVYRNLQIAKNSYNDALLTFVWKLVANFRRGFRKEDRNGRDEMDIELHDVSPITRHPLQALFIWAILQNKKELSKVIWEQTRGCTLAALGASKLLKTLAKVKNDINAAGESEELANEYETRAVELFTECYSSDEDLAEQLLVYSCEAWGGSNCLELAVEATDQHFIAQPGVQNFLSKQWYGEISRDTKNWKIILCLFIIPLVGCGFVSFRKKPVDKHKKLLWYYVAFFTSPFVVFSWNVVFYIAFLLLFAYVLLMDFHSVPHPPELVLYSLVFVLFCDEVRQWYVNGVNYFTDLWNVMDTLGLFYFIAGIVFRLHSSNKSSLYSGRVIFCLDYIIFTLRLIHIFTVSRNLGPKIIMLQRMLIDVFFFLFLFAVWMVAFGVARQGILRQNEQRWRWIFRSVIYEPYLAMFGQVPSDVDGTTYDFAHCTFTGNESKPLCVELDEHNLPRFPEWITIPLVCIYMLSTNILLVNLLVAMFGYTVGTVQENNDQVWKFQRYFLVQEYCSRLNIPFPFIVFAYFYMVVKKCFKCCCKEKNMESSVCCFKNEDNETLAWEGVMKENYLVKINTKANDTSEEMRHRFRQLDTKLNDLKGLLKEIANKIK

Data set [11] deals with T1, Transient receptor potential cation channel subfamily A member 1. Nature of the data set: Antagonist activity at human TRPA1 expressed in HEK293 cells assessed as increase in calcium influx at 100 uM incubated for 10 mins prior to CA addition by Fluo-4-AM dye based fluorescence assay relative to CA. The format is cell-based. Also noted: scale not given: the % may be the effect or the level left. In short, it runs like this:
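hTRPA1-HEK293 cells loaded with Fluo-4AM (2 µM). Compound pre-incubated 10 min, then cinnamaldehyde standard agonist added. FlexStation read, ex 485/em 538 nm. ΔRFU normalized to the CA response set at 100 % after DMSO vehicle subtraction. N = 3. logIC50 taken from dose-response fits.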

In data set [12] the test system is Transient receptor potential cation channel subfamily A member 1 (Homo sapiens), O75762 [F944A]. The experiment in a line: Agonist activity at human TRPA1 Phe944Ala mutant expressed in HEK293 cells assessed as Ca2+ influx at 10 uM by fluorescence assay. In kind it is cell-based. The method, boiled down:
as §2

In data set [13] the target is T2, Transient receptor potential cation channel subfamily M member 8. Nature of the data set: Antagonist activity at human TRPM8 expressed in HEK293 cells assessed as increase in calcium influx at 100 uM incubated for 10 mins prior to WS5 challenge by Fluo-4-AM dye based fluorescence assay relative to WS5. The format is cell-based. Further details: scale not given: the % may be the effect or the level left. The method, boiled down: (§3)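 hTRPM8-HEK293 cells loaded with Fluo-4AM (2 µM, 45 min). Test compound pre-incubated 10 min before WS5 standard agonist. FlexStation fluorescence at 485/538 nm. ΔRFU given as % of WS5 response after DMSO vehicle subtraction. N = 3. IC50 from dose-response curves.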
Target sequence in this assay (Q7Z2W7 whole entry, looked up): as above

The target is the same in data set [14]. Nature of the data set: Agonist activity at human TRPM8 expressed in HEK293 cells assessed as increase in calcium influx at 30 uM by Fluo-4-AM dye based fluorescence assay relative to calcimycin. In kind it is cell-based. In short, it runs like this:
as §1
Target sequence in this assay (Q7Z2W7 whole entry, looked up): as above

For data set [15], the system named is Transient receptor potential cation channel subfamily A member 1 (Homo sapiens), O75762 [F909A]. The experiment in a line: Agonist activity at human TRPA1 Phe909Ala mutant expressed in HEK293 cells assessed as Ca2+ influx at 10 uM by fluorescence assay. The format is cell-based. In short, it runs like this: as §2
The target in data set [16] is T2, Transient receptor potential cation channel subfamily M member 8. The experiment in a line: Antagonist activity at human TRPM8 expressed in HEK293 cells assessed as inhibition in WS5-induced increase in calcium influx incubated for 10 mins prior to WS5 challenge by Fluo-4-AM dye based fluorescence assay. The format is cell-based. The method, boiled down:
as §3
Target sequence in this assay (Q7Z2W7 whole entry): as the sequence (Q7Z2W7 whole entry, looked up) above

Data set [17] is filed under the species Cavia porcellus. The experiment in a line: Antagonist activity at TRPA1 in Dunkin-Hartley guinea pig vagus nerve assessed as inhibition of ACR-stimulated vagus nerve by measuring depolarization at 100 uM incubated for 10 mins followed by ACR stimulation for 140 secs […]. The method, boiled down:
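Guinea pig vagus nerve (male Dunkin-Hartley) in Krebs-Henseleit buffer; compound from DMSO stock diluted 1000×. Two control acrolein (300 µM, 2 min) responses, each washed to baseline. Then 10 min compound pretreatment and re-stimulation with acrolein 300 µM for 2 min 20 s. After washout, a recovery acrolein response was taken. Depolarization recorded in mV.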

A short description of data set [18]: Dissociation constant, pKa of the compound at pH 7.4. In kind it is physicochemical.
The species entered for data set [19] is Cavia porcellus. Nature of the data set: Agonist activity at TRPA1 in Dunkin-Hartley guinea pig vagus nerve assessed as activation of vagus nerve by measuring depolarization at 100 uM […]. The method, boiled down: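 Isolated vagus nerves from male Dunkin-Hartley guinea pigs (300-400 g, eight animals). Compound DMSO stocks diluted 1000× in Krebs-Henseleit buffer. Viability checked with capsaicin (1 µM) at the start and acrolein (300 µM) at the end. Single non-cumulative concentrations applied for 2 min each, with KH wash to baseline between them. DMSO vehicle run alike. Depolarization recorded in mV.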
A general note: Patch clamp records ionic current or voltage across a cell membrane.

The target in data set [20] is T1, Transient receptor potential cation channel subfamily A member 1. The experiment in a line: Agonist activity at human TRPA1 expressed in HEK293 cells assessed as increase in calcium influx by FLIPR analysis. The format is cell-based. The method, boiled down: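 Stably transfected hTRPA1-HEK293 cells plated on poly-D-lysine at 12500 cells per well, grown 48 h, loaded with 2 µM Fluo-4AM for 45 min in the dark at room temperature. Assayed in isotonic HEPES buffer (pH 7.4) on a plate reader, ex 485/em 538 nm. Compound added at 20 s, calcimycin at 180 s. ΔRFU taken as % calcimycin after DMSO subtraction. Three independent experiments.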

The test system of data set [21] is Transient receptor potential cation channel subfamily A member 1 (Homo sapiens), O75762 [F944A]. Nature of the data set: Agonist activity at human TRPA1 Phe944Ala mutant expressed in HEK293 cells assessed as Ca2+ influx at 100 uM by fluorescence assay. The format is cell-based. The method, boiled down:
(§4)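 HEK293 cells stably expressing hTRPA1 point mutants, made by FuGENE 6 transfection, G418 (0.5 mg ml-1) selection and single-cell cloning, grown in DMEM with 25 mM HEPES, 10% FBS and geneticin. Ca2+ influx was read by Fluo dye fluorescence at room temperature, with calcimycin added at the end. Response was ΔRFU as % of calcimycin, with the DMSO vehicle subtracted.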

In data set [22] the target is T1, Transient receptor potential cation channel subfamily A member 1. Nature of the data set: Agonist activity at human TRPA1 expressed in HEK293 assessed as increase in calcium influx by […]. In kind it is cell-based.
The test system of data set [23] is Transient receptor potential cation channel subfamily A member 1 (Homo sapiens), O75762 [F909A]. Nature of the data set: Agonist activity at human TRPA1 Phe909Ala mutant expressed in HEK293 cells assessed as Ca2+ influx at 100 uM by fluorescence assay. In kind it is cell-based. In short, it runs like this: as §4
Data set [24] concerns Transient receptor potential cation channel subfamily A member 1 (Homo sapiens), O75762 [C621A]. Nature of the data set: Agonist activity at human TRPA1 […] mutant expressed in HEK293 cells assessed as Ca2+ influx […] by fluorescence assay. The format is cell-based. The method, boiled down: as §2
The target in data set [25] is T1, Transient receptor potential cation channel subfamily A member 1. The experiment in a line: Agonist activity at human TRPA1 expressed in CHO cells assessed as increase in calcium influx by Fluo-4-AM dye based fluorescence assay. The format is cell-based.
For data set [26], the system named is Transient receptor potential cation channel subfamily A member 1 (Homo sapiens), O75762 [F944A]. Nature of the data set: Agonist activity at human TRPA1 Phe944Ala mutant expressed in HEK293 cells assessed as Ca2+ influx […] by fluorescence assay. In kind it is cell-based. The method, boiled down:
as §2

Data set [27] relates to Transient receptor potential cation channel subfamily A member 1 (Homo sapiens), O75762 [F909A]. The experiment in a line: Agonist activity at human TRPA1 Phe909Ala mutant expressed in HEK293 cells assessed as Ca2+ influx […] fluorescence assay. The format is cell-based. The method, boiled down: as §2

The source made the active and inactive calls. No cut-off for these calls is given here.

T1 sequence (O75762 whole entry): as the sequence (O75762 whole entry F944A) above, with A944F counted along it
Chain of Transient receptor potential cation channel subfamily A member 1 (Mus musculus, UniProt Q8BLA8) (Q8BLA8 whole entry): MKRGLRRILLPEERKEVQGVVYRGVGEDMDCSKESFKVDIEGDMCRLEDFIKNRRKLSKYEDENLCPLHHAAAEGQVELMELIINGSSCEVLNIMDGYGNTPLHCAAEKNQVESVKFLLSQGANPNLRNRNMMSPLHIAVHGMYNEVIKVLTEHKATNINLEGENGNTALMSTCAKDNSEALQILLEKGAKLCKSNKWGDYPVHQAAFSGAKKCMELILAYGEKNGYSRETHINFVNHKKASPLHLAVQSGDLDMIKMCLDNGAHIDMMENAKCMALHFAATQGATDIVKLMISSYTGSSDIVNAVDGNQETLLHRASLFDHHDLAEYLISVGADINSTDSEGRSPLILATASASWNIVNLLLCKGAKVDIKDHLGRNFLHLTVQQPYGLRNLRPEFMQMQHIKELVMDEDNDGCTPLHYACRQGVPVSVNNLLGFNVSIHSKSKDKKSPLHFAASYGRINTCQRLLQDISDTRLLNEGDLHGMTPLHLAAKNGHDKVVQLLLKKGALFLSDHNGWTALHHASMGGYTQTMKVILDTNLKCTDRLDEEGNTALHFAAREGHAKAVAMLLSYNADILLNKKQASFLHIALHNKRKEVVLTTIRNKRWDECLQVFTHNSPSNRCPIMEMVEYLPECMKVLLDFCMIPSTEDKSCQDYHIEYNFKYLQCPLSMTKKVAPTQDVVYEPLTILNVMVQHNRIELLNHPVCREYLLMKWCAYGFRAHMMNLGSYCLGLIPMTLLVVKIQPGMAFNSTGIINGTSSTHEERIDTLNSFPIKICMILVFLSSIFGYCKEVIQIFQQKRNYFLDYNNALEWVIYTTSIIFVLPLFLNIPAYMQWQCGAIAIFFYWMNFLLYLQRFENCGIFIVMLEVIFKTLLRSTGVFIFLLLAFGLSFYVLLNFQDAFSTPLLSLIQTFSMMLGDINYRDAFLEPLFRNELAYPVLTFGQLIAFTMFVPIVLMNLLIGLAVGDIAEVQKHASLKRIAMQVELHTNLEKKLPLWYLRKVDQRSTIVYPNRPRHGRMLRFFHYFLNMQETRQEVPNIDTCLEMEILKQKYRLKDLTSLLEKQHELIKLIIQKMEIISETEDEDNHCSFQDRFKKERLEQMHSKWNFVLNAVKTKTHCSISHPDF

As to `CC(Cc1ccc(O)c(O)c1)C(C)Cc1ccc(O)c(O)c1` (configuration not stated) [NORDIHYDROGUAIARETIC ACID], the EC50 (as a rule, the concentration that produces a half-maximal response) came out at 35 µM in data set [1] and 4.9 µM in data set [3]. In [2], the result was inactive. Besides, the result in data set [4] was Active.
On to `CC(C)=CCC/C(C)=C/CC/C(C)=C/CSc1ccccc1C(=O)O` [SALIRASIB], for which the results for the EC50 in data set [1] and in data set [7] were 0.8 µM and 7 µM, respectively. In addition, in [5], the result was inactive. For the same molecule, the outcome in data set [6] was Active.
Consider `O=C/C=C/c1ccccc1`, for which the EC50 stood at 61 µM in data set [8] and 9 µM in [1]. Besides, the result in [4] was Active.
For `O=C(/C=C/c1ccc(C(F)(F)F)cc1)Nc1ccccc1C(=O)O`, the Activity worked out at 51% in data set [9], 28% in [11] and 17% in data set [13]. Besides, the EC50 in data set [1] turned out to be 27 µM. Moreover, the result in [2], in [15], in [4] and in data set [19] was Active. Moreover, the result in data set [10], in data set [12] and in data set [14] was inactive. For the same molecule, in data set [16], the IC50 (in general, the concentration needed to halve the response being measured) came to 34 µM. The inhibition result in data set [17] is “inactive”. For the same molecule, in [18], the pKa (usually the pH at which an ionisable group is half protonated) worked out at 3.4.
For the molecule `O=C(O)c1cc([N+](=O)[O-])ccc1NCCCc1ccccc1` [5-NITRO-2-PHENYLPROPYLAMINOBENZOIC ACID [NPPB]], the EC50 was 0.6 µM in data set [1] and 0.32 µM in data set [20]. In addition, the outcome in data set [5] was inactive. Besides, the result in data set [6] was Active.
For the molecule `C=CCc1ccc(O)c(OC)c1` [EUGENOL], the EC50 was determined as 168 µM in data set [1] and 261 µM in [22]. Further, the outcome in data set [21] was inactive. In [23], the outcome was Active.
Regarding `CCCN(CCC)S(=O)(=O)c1ccc(C(=O)O)cc1` [PROBENECID], the result in data set [24] and in [26] was inactive. For the same molecule, the EC50 in data set [25] stood at 4200 µM. In [27], the outcome was Active.
